Experimental data from ChEMBL document CHEMBL4819149, “A facile reaction to access novel structural sulfonyl-hybridized imidazolyl ethanols as potential DNA-targeting antibacterial agents” (Bioorg Med Chem Lett, 2021).
Values after ≈ are worked out from the molar mass of the structure shown. Active and inactive are the calls of the source. The rule behind the calls is not given here.

Columns and labels:
Staphylococcus aureus [1] = assay: Antibacterial activity against Staphylococcus aureus ATCC 29213 assessed as bacterial growth inhibition by broth microdilution method; type: functional
In short: (§1)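 MIC values reported in µg/mL, determined by broth microdilution in microdilution plates.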

Acinetobacter baumannii = assay: Antibacterial activity against Acinetobacter baumannii assessed as bacterial growth inhibition by broth microdilution method; type: functional; in short: as §1
Staphylococcus aureus [2] = assay: Antibacterial activity against Staphylococcus aureus ATCC 25923 assessed as bacterial growth inhibition by broth microdilution method; type: functional; in short: as §1
Enterococcus faecalis = assay: Antibacterial activity against Enterococcus faecalis assessed as bacterial growth inhibition by broth microdilution method; type: functional; in short: as §1
Staphylococcus aureus [3] = assay: Antibacterial activity against Staphylococcus aureus assessed as bacterial growth inhibition by broth microdilution method; type: functional; in short: as §1
Pseudomonas aeruginosa [4] = assay: Antibacterial activity against Pseudomonas aeruginosa ATCC 27853 assessed as bacterial growth inhibition by broth microdilution method; type: functional; in short: as §1
Escherichia coli [5] = assay: Antibacterial activity against Escherichia coli ATCC 25922 assessed as bacterial growth inhibition by broth microdilution method; type: functional; in short: as §1
Klebsiella pneumoniae = assay: Antibacterial activity against Klebsiella pneumonia assessed as bacterial growth inhibition by broth microdilution method; type: functional; in short: as §1
Escherichia coli [6] = assay: Antibacterial activity against Escherichia coli assessed as bacterial growth inhibition by broth microdilution method; type: functional; in short: as §1
Staphylococcus aureus [7] = assay: Antibacterial activity against methicillin-resistant Staphylococcus aureus assessed as bacterial growth inhibition by broth microdilution method; type: functional
In short: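 MIC read by micro broth dilution; values given in μg/mL.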

Pseudomonas aeruginosa [8] = assay: Antibacterial activity against Pseudomonas aeruginosa assessed as bacterial growth inhibition by broth microdilution method; type: functional; in short: as §1
Staphylococcus aureus [9] = assay: Antibacterial activity against methicillin-resistant Staphylococcus aureus measured after 13 passages by broth microdilution method; type: functional, organism-based

Row | Structure (SMILES) | MIC (Staphylococcus aureus [1]) | MIC (Acinetobacter baumannii) | MIC (Staphylococcus aureus [2]) | MIC (Enterococcus faecalis) | MIC (Staphylococcus aureus [3]) | MIC (Pseudomonas aeruginosa [4]) | MIC (Escherichia coli [5]) | MIC (Klebsiella pneumoniae) | MIC (Escherichia coli [6]) | MIC (Staphylococcus aureus [7]) | MIC (Pseudomonas aeruginosa [8]) | Activity (Staphylococcus aureus [9])
1 | CCc1nc(I)cn1C(CO)CS(=O)(=O)c1ccc(NC(C)=O)cc1 (stereo not drawn) | 64 µg/mL (≈ 134 µM) | 64 µg/mL (≈ 134 µM) | 64 µg/mL (≈ 134 µM) | 64 µg/mL (≈ 134 µM) | 64 µg/mL (≈ 134 µM) | 32 µg/mL (≈ 67 µM) | 32 µg/mL (≈ 67 µM) | 64 µg/mL (≈ 134 µM) | 64 µg/mL (≈ 134 µM) | 128 µg/mL (≈ 268 µM) | 256 µg/mL (≈ 536 µM) | –
2 | CC(C)c1nccn1C(CO)CS(=O)(=O)c1ccc(N)cc1 (stereo not drawn) | 64 µg/mL (≈ 198 µM) | 32 µg/mL (≈ 98.9 µM) | 32 µg/mL (≈ 98.9 µM) | 8 µg/mL (≈ 24.7 µM) | 128 µg/mL (≈ 396 µM) | 64 µg/mL (≈ 198 µM) | 64 µg/mL (≈ 198 µM) | 64 µg/mL (≈ 198 µM) | 128 µg/mL (≈ 396 µM) | 16 µg/mL (≈ 49.5 µM) | 256 µg/mL (≈ 792 µM) | –
3 | CC(=O)Nc1ccc(S(=O)(=O)CC(CO)n2cnc(C)c2)cc1 (stereo not drawn) | 32 µg/mL (≈ 94.8 µM) | 64 µg/mL (≈ 190 µM) | 64 µg/mL (≈ 190 µM) | 64 µg/mL (≈ 190 µM) | 128 µg/mL (≈ 379 µM) | 32 µg/mL (≈ 94.8 µM) | 64 µg/mL (≈ 190 µM) | 32 µg/mL (≈ 94.8 µM) | 64 µg/mL (≈ 190 µM) | 16 µg/mL (≈ 47.4 µM) | 128 µg/mL (≈ 379 µM) | –
4 | CCCc1nccn1C(CO)CS(=O)(=O)c1ccc(NC(C)=O)cc1 (stereo not drawn) | 32 µg/mL (≈ 87.6 µM) | 32 µg/mL (≈ 87.6 µM) | 64 µg/mL (≈ 175 µM) | 16 µg/mL (≈ 43.8 µM) | 32 µg/mL (≈ 87.6 µM) | 32 µg/mL (≈ 87.6 µM) | 64 µg/mL (≈ 175 µM) | 128 µg/mL (≈ 350 µM) | 64 µg/mL (≈ 175 µM) | 32 µg/mL (≈ 87.6 µM) | 256 µg/mL (≈ 700 µM) | –
5 | Nc1ccc(S(=O)(=O)Nc2nccs2)cc1 [SULFATHIAZOLE] | 512 µg/mL (≈ 2010 µM) | 64 µg/mL (≈ 251 µM) | 512 µg/mL (≈ 2010 µM) | 512 µg/mL (≈ 2010 µM) | 512 µg/mL (≈ 2010 µM) | 512 µg/mL (≈ 2010 µM) | 128 µg/mL (≈ 501 µM) | 128 µg/mL (≈ 501 µM) | 256 µg/mL (≈ 1000 µM) | 64 µg/mL (≈ 251 µM) | 128 µg/mL (≈ 501 µM) | inactive
6 | CCCc1nccn1C(CO)CS(=O)(=O)c1ccc(N)cc1 (stereo not drawn) | 128 µg/mL (≈ 396 µM) | 32 µg/mL (≈ 98.9 µM) | 64 µg/mL (≈ 198 µM) | 32 µg/mL (≈ 98.9 µM) | 128 µg/mL (≈ 396 µM) | 32 µg/mL (≈ 98.9 µM) | 64 µg/mL (≈ 198 µM) | 128 µg/mL (≈ 396 µM) | 64 µg/mL (≈ 198 µM) | 8 µg/mL (≈ 24.7 µM) | 256 µg/mL (≈ 792 µM) | –
7 | CCc1nc(I)cn1C(CO)CS(=O)(=O)c1ccc(N)cc1 (stereo not drawn) | 64 µg/mL (≈ 147 µM) | 64 µg/mL (≈ 147 µM) | 64 µg/mL (≈ 147 µM) | 64 µg/mL (≈ 147 µM) | 64 µg/mL (≈ 147 µM) | 32 µg/mL (≈ 73.5 µM) | 32 µg/mL (≈ 73.5 µM) | 256 µg/mL (≈ 588 µM) | 64 µg/mL (≈ 147 µM) | 16 µg/mL (≈ 36.8 µM) | 256 µg/mL (≈ 588 µM) | –
8 | CC(=O)Nc1ccc(S(=O)(=O)CC(CO)n2cnc(Br)c2)cc1 (stereo not drawn) | 32 µg/mL (≈ 79.5 µM) | 64 µg/mL (≈ 159 µM) | 64 µg/mL (≈ 159 µM) | 8 µg/mL (≈ 19.9 µM) | 64 µg/mL (≈ 159 µM) | 32 µg/mL (≈ 79.5 µM) | 32 µg/mL (≈ 79.5 µM) | 256 µg/mL (≈ 636 µM) | 64 µg/mL (≈ 159 µM) | 8 µg/mL (≈ 19.9 µM) | 256 µg/mL (≈ 636 µM) | –
9 | Nc1ccc(S(=O)(=O)CC(CO)n2cnc(I)c2)cc1 (stereo not drawn) | 64 µg/mL (≈ 157 µM) | 64 µg/mL (≈ 157 µM) | 64 µg/mL (≈ 157 µM) | 256 µg/mL (≈ 629 µM) | 64 µg/mL (≈ 157 µM) | 32 µg/mL (≈ 78.6 µM) | 32 µg/mL (≈ 78.6 µM) | 256 µg/mL (≈ 629 µM) | 64 µg/mL (≈ 157 µM) | 64 µg/mL (≈ 157 µM) | 256 µg/mL (≈ 629 µM) | –
10 | CC(=O)Nc1ccc(S(=O)(=O)CC(CO)n2ccnc2C(C)C)cc1 (stereo not drawn) | 16 µg/mL (≈ 43.8 µM) | 32 µg/mL (≈ 87.6 µM) | 64 µg/mL (≈ 175 µM) | 32 µg/mL (≈ 87.6 µM) | 128 µg/mL (≈ 350 µM) | 64 µg/mL (≈ 175 µM) | 64 µg/mL (≈ 175 µM) | 64 µg/mL (≈ 175 µM) | 64 µg/mL (≈ 175 µM) | 16 µg/mL (≈ 43.8 µM) | 256 µg/mL (≈ 700 µM) | –
11 | Nc1ccc(S(=O)(=O)CC(CO)n2ccnc2)cc1 (stereo not drawn) | 64 µg/mL (≈ 227 µM) | 128 µg/mL (≈ 455 µM) | 64 µg/mL (≈ 227 µM) | 32 µg/mL (≈ 114 µM) | 32 µg/mL (≈ 114 µM) | 64 µg/mL (≈ 227 µM) | 64 µg/mL (≈ 227 µM) | 128 µg/mL (≈ 455 µM) | 128 µg/mL (≈ 455 µM) | 16 µg/mL (≈ 56.9 µM) | 256 µg/mL (≈ 910 µM) | –
12 | CCc1nccn1C(CO)CS(=O)(=O)c1ccc(N)cc1 (stereo not drawn) | 64 µg/mL (≈ 207 µM) | 64 µg/mL (≈ 207 µM) | 64 µg/mL (≈ 207 µM) | 16 µg/mL (≈ 51.7 µM) | 64 µg/mL (≈ 207 µM) | 32 µg/mL (≈ 103 µM) | 32 µg/mL (≈ 103 µM) | 128 µg/mL (≈ 414 µM) | 64 µg/mL (≈ 207 µM) | 16 µg/mL (≈ 51.7 µM) | 256 µg/mL (≈ 827 µM) | –
